Results taken from ChEMBL document CHEMBL4339182, “Pyridine and nitro-phenyl linked 1,3,4-thiadiazoles as MDR-TB inhibitors” (Eur J Med Chem, 2019).
pIC50: −log10 of the molar value. ≈ marks a conversion by molar mass, not a printed value.

What was measured:
[1] = tested on: Mycobacterium tuberculosis; assay: Antimycobacterial activity against Mycobacterium tuberculosis H37Rv incubated for 12 to 28 days by agar dilution method; format: functional
Procedure, shortened: (§1)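 Conventional Lowenstein-Jensen agar dilution. Compound stock dilutions in DMSO (200 to 1.56 µg/mL) were added to liquid L.J. medium, which was then sterilized by inspissation. Culture was harvested in 0.85% saline. Tubes were kept 24 h at 37 °C, streaked with 5 x 10⁴ bacilli per tube, and incubated at 37 °C. Growth was read at days 12, 22 and 28 against drug-free controls. MIC was the lowest concentration giving no colonies or fewer than 20 (≥99% inhibition), converted from µg/mL to µM.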

[2] = tested on: Mycobacterium tuberculosis; assay: Antimycobacterial activity against Mycobacterium tuberculosis MDR-TB incubated for 12 to 28 days by agar dilution method; format: functional; procedure, shortened: as §1
Vero = assay: Cytotoxicity against African green monkey Vero cells assessed as reduction in cell viability incubated for 72 hrs by MTT assay; format: cell-based; conditions: Chlorocebus sabaeus
Procedure, shortened: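 Vero cells were grown in DMEM with 2 mM Na₂CO₃ and 10% FBS at 37 °C under 5% CO₂ until confluent, then diluted in PBS. Compounds came from DMSO stocks diluted in medium, with 1% DMSO final. Exposure was 72 h at 37 °C. Monolayers were washed with warm HBSS, then MTS-PMS was added for 3 h and absorbance read at 490 nm.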

[3] = tested on: Mycobacterium tuberculosis; assay: Antimycobacterial activity against Mycobacterium tuberculosis H37Rv ATCC 27294 by microplate alamar blue assay; format: functional

Structure (SMILES)	MIC90 [1]	MIC90 [2]	pIC50 (Vero)	MIC90 [3]
CCC(=O)Nc1nnc(-c2ccc([N+](=O)[O-])cc2)s1	89 µM (≈ 24.8 µg/mL)	> 200 µM		
O=C(CCl)Nc1nnc(-c2ccc([N+](=O)[O-])cc2)s1	168 µM (≈ 50.2 µg/mL)	> 200 µM		
O=C(Nc1nnc(-c2cccc([N+](=O)[O-])c2)s1)c1ccc([N+](=O)[O-])cc1	33 µM (≈ 12.3 µg/mL)	134 µM (≈ 49.8 µg/mL)	3.57	
CCCC(=O)Nc1nnc(-c2ccncc2)s1	201 µM (≈ 49.9 µg/mL)	> 200 µM		
O=C(Nc1nnc(-c2ccc([N+](=O)[O-])cc2)s1)c1ccccc1	38 µM (≈ 12.4 µg/mL)	306 µM (≈ 99.9 µg/mL)		
O=C(Nc1nnc(-c2ccc([N+](=O)[O-])cc2)s1)c1ccco1	9.87 µM (≈ 3.12 µg/mL)	9.87 µM (≈ 3.12 µg/mL)	3.51	
CC(C)(C)C(=O)Nc1nnc(-c2ccc([N+](=O)[O-])cc2)s1	204 µM (≈ 62.5 µg/mL)	> 200 µM		
CCCCC(=O)Nc1nnc(-c2ccc([N+](=O)[O-])cc2)s1	40 µM (≈ 12.3 µg/mL)	163 µM (≈ 49.9 µg/mL)	3.56	
CCCC(=O)Nc1nnc(-c2cccc([N+](=O)[O-])c2)s1	42 µM (≈ 12.3 µg/mL)	> 200 µM		
O=C(Nc1nnc(-c2ccncc2)s1)C(Cl)(Cl)Cl	> 200 µM	> 200 µM		
O=C(CCl)Nc1nnc(-c2cccc([N+](=O)[O-])c2)s1	21 µM (≈ 6.27 µg/mL)	> 200 µM		
O=C(Nc1nnc(-c2ccncc2)s1)c1cccs1	21 µM (≈ 6.06 µg/mL)	> 200 µM		
O=C(Cl)CCCCC(=O)Nc1nnc(-c2ccncc2)s1	192 µM (≈ 62.4 µg/mL)	> 200 µM		
CC(Cl)CC(=O)Nc1nnc(-c2ccncc2)s1 (stereo not drawn)	> 200 µM	> 200 µM		
O=C(CCCCl)Nc1nnc(-c2ccc([N+](=O)[O-])cc2)s1	153 µM (≈ 50 µg/mL)	> 200 µM		
O=C(Nc1nnc(-c2ccc([N+](=O)[O-])cc2)s1)c1ccc([N+](=O)[O-])cc1	16.8 µM (≈ 6.25 µg/mL)	67 µM (≈ 24.9 µg/mL)	3.54	
CCCCC(=O)Nc1nnc(-c2cccc([N+](=O)[O-])c2)s1	40 µM (≈ 12.3 µg/mL)	163 µM (≈ 49.9 µg/mL)	3.54	
O=C(CCl)Nc1nnc(-c2ccncc2)s1	196 µM (≈ 49.9 µg/mL)	> 200 µM		
O=C(CSc1nnc(-c2ccc([N+](=O)[O-])o2)s1)Oc1ccccc1				0.78 µg/mL (≈ 2.15 µM)
O=C(CCCCl)Nc1nnc(-c2cccc([N+](=O)[O-])c2)s1	153 µM (≈ 50 µg/mL)	> 200 µM		
CC(Cl)CC(=O)Nc1nnc(-c2cccc([N+](=O)[O-])c2)s1 (stereo not drawn)	> 200 µM	> 200 µM		
O=C(Nc1nnc(-c2ccc([N+](=O)[O-])cc2)s1)c1cccs1	> 200 µM	> 200 µM		

Structure (SMILES)	MIC90 [1]	MIC90 [2]	pIC50 (Vero)	MIC90 [3]
Cc1ccc(C(=O)Nc2nnc(-c3ccc([N+](=O)[O-])cc3)s2)cc1	18.4 µM (≈ 6.26 µg/mL)	147 µM (≈ 50 µg/mL)	3.51	
O=[N+]([O-])c1ccc(CSc2nnc(-c3ccc([N+](=O)[O-])o3)s2)cc1				3.13 µg/mL (≈ 8.59 µM)
O=C(Nc1nnc(-c2cccc([N+](=O)[O-])c2)s1)c1cccs1	301 µM (≈ 100 µg/mL)	> 200 µM		
O=C(Cl)CCCCC(=O)Nc1nnc(-c2ccc([N+](=O)[O-])cc2)s1	135 µM (≈ 49.8 µg/mL)	271 µM (≈ 99.9 µg/mL)		
CCCC(=O)Nc1nnc(-c2ccc([N+](=O)[O-])cc2)s1	42 µM (≈ 12.3 µg/mL)	171 µM (≈ 50 µg/mL)	3.52	
COc1ccc(C(=O)Nc2nnc(-c3ccc([N+](=O)[O-])cc3)s2)cc1	35 µM (≈ 12.5 µg/mL)	140 µM (≈ 49.9 µg/mL)	3.56	
COc1ccc(C(=O)Nc2nnc(-c3cccc([N+](=O)[O-])c3)s2)cc1	35 µM (≈ 12.5 µg/mL)	280 µM (≈ 99.8 µg/mL)		
CC(C)(C)C(=O)Nc1nnc(-c2cccc([N+](=O)[O-])c2)s1	204 µM (≈ 62.5 µg/mL)	> 200 µM		
CCC(=O)Nc1nnc(-c2cccc([N+](=O)[O-])c2)s1	89 µM (≈ 24.8 µg/mL)	> 200 µM		
O=C(Nc1nnc(-c2ccc([N+](=O)[O-])cc2)s1)C(Cl)(Cl)Cl	273 µM (≈ 100 µg/mL)	> 200 µM		
O=C(Cl)CCCCC(=O)Nc1nnc(-c2cccc([N+](=O)[O-])c2)s1	135 µM (≈ 49.8 µg/mL)	> 200 µM		
C/C=C/C(CCC)N(C(=O)c1ccccc1)c1nnc(-c2ccc([N+](=O)[O-])cc2)s1 (stereo not drawn)	117 µM (≈ 49.4 µg/mL)	> 200 µM		
O=C(Nc1nnc(-c2cccc([N+](=O)[O-])c2)s1)c1ccccc1	38 µM (≈ 12.4 µg/mL)	> 200 µM		
O=C(Nc1nnc(-c2cccc([N+](=O)[O-])c2)s1)c1ccco1	19 µM (≈ 6.01 µg/mL)	39 µM (≈ 12.3 µg/mL)	3.51	
CC(C)(C)C(=O)Nc1nnc(-c2ccncc2)s1	238 µM (≈ 62.4 µg/mL)	> 200 µM		
O=C(CCCCl)Nc1nnc(-c2ccncc2)s1	221 µM (≈ 62.5 µg/mL)	> 200 µM		
O=C(Nc1nnc(-c2ccncc2)s1)c1ccc([N+](=O)[O-])cc1	9.93 µM (≈ 3.25 µg/mL)	76 µM (≈ 24.9 µg/mL)	3.43	
CCCCC(=O)Nc1nnc(-c2ccncc2)s1	95 µM (≈ 24.9 µg/mL)	381 µM (≈ 100 µg/mL)		
NNC(=O)c1ccncc1 [ISONIAZID]	3.64 µM (≈ 0.499 µg/mL)	> 200 µM		
CO[C@H]1/C=C/O[C@@]2(C)Oc3c(C)c(O)c4c(O)c(c(/C=N/N5CCN(C)CC5)c(O)c4c3C2=O)NC(=O)/C(C)=C\C=C\[C@H](C)[C@H](O)[C@@H](C)[C@@H](O)[C@@H](C)[C@H](OC(C)=O)[C@@H]1C [RIFAMPIN]	0.152 µM (≈ 0.125 µg/mL)	128 µM (≈ 105 µg/mL)		
CN[C@@H]1C[C@H]2O[C@@](C)([C@@H]1OC)n1c3ccccc3c3c4c(c5c6ccccc6n2c5c31)C(=O)NC4 [STAUROSPORINE]			7.55	
